How the values were obtained:
[1] = target: T1, Cannabinoid receptor 1 (Homo sapiens, UniProt P21554); experiment: Displacement of [3H]CP-55940 from human recombinant CB1R expressed in CHO cells; assay type: cell-based
In short: (§1)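 Radioligand competition used 0.5 nM [³H]CP55940 with recombinant human CB1R-CHO or CB2R-CHO membranes. Bound and free ligand were separated by filtration, and IC₅₀ came from nonlinear curve fitting.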

[2] = target: Cannabinoid receptor 2 (Homo sapiens, UniProt P34972); experiment: Displacement of [3H]CP-55940 from human recombinant CB2R expressed in CHO cells; assay type: cell-based; in short: as §1
Chain of Cannabinoid receptor 2 (P34972 whole entry): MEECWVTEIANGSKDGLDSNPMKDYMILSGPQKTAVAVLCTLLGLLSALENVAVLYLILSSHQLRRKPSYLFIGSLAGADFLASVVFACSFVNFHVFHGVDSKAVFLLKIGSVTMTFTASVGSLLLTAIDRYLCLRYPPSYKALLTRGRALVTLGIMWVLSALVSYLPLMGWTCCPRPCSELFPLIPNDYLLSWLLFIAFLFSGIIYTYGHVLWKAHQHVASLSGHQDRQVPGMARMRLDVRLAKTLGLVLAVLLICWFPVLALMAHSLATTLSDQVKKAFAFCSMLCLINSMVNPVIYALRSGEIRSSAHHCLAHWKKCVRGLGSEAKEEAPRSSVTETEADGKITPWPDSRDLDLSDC

[3] = system: Rattus norvegicus; experiment: Reduction of body weight in diet induced obese Sprague-Dawley rat at 3 mg/kg, po; assay type: functional
In short: (§2)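 Male DIO rats were acclimated at least 3 days in an automated food-intake system, where computer-linked balances logged grams of food eaten every 5 min. They were fed milled MHF diet throughout. Compound or vehicle (10% Tween-80 in water) was given by oral gavage 1 h before dark-cycle onset. Overnight food intake and body-weight change were measured against vehicle, with significance set at P < 0.05.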

[4] = target: Voltage-gated inwardly rectifying potassium channel KCNH2 (Homo sapiens, UniProt Q12809); experiment: Inhibition of human ERG by MK-0499 binding assay
Chain of Voltage-gated inwardly rectifying potassium channel KCNH2 (Q12809 whole entry): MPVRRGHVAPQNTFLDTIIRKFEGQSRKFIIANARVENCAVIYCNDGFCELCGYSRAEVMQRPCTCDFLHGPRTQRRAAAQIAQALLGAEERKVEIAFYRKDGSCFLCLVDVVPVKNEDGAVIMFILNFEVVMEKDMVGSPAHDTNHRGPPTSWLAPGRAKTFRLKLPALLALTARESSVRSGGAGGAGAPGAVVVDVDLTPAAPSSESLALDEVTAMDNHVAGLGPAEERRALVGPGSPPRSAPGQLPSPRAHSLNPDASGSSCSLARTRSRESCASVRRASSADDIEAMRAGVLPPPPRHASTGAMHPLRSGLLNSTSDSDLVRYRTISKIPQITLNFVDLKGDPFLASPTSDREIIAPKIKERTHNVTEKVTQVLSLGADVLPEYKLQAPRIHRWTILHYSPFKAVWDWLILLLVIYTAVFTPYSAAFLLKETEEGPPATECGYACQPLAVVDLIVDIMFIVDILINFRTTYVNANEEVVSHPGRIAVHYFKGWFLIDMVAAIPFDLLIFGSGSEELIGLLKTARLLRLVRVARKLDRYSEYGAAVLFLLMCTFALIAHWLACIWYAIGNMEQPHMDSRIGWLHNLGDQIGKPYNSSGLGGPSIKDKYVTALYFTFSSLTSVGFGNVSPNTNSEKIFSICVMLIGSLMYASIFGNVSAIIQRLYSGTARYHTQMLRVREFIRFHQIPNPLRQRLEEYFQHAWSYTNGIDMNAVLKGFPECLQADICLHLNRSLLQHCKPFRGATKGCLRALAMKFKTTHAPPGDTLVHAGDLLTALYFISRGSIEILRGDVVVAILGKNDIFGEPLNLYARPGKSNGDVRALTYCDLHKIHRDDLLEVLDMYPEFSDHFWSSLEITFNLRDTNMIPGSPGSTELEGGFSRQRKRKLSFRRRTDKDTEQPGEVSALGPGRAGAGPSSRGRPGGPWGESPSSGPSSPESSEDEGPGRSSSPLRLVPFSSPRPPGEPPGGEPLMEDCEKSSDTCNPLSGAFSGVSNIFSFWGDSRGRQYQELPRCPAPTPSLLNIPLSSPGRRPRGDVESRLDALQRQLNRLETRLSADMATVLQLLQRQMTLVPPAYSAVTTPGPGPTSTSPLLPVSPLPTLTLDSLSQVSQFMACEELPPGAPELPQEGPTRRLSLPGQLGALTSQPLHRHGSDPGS

[5] = system: Rattus norvegicus; experiment: Reduction of overnight food intake in diet induced obese Sprague-Dawley rat at 3 mg/kg, po; assay type: functional; set-up: scale not given: the % may be the effect or the level left; in short: as §2
[6] = target: T2, Cannabinoid receptor 1 (Rattus norvegicus, UniProt P20272); experiment: Displacement of [3H] SR-141716 from rat recombinant CB1R expressed in CHO cells; assay type: cell-based
T2 sequence (P20272 whole entry): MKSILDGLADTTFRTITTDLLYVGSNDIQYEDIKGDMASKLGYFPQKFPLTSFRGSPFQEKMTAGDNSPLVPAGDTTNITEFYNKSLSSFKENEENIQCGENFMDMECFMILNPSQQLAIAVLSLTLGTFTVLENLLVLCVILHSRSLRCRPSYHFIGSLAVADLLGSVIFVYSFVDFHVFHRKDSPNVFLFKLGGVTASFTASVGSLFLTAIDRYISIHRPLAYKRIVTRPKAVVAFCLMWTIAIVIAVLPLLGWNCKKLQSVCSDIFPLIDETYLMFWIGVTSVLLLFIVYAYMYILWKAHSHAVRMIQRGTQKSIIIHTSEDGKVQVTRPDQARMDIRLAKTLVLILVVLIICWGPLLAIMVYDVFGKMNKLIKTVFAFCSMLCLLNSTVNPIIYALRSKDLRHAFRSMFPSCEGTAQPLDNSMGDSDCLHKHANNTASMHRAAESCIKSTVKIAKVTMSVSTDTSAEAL

[7] = target: T1, Cannabinoid receptor 1; experiment: Displacement of [3H]SR141716 from human recombinant CB1R expressed in CHO cells; assay type: cell-based
[8] = target: T2, Cannabinoid receptor 1; experiment: Displacement of [3H]CP-55940 from rat recombinant CB1R expressed in CHO cells; assay type: cell-based
[9] = target: T2, Cannabinoid receptor 1; experiment: Antagonist activity at rat recombinant CB1R expressed in CHO cells assessed as inhibition of methanandamide-stimulated cAMP level; assay type: functional, cell-based
In short: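 Antagonist mode of the forskolin-stimulated cAMP assay in CB1R-CHO cells. Methanandamide at 300 nM was the agonist challenge, and IC₅₀ was determined across test-compound concentrations. Percent inhibition was also recorded at a single 2 µM test concentration.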

[10] = target: T1, Cannabinoid receptor 1; experiment: Inverse agonist activity at human recombinant CB1R expressed in CHO cells assessed as increase in forskolin-stimulated cAMP level; assay type: functional, cell-based
In short: (§3)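 Recombinant CB1R-CHO cells were incubated with test compound across a range of concentrations, plus forskolin and the phosphodiesterase inhibitor IBMX. Buffer was Earle's balanced salt solution with 5 mM MgCl₂, 10 mM HEPES pH 7.3 and 1 mg/mL BSA, for 30 min at room temperature, with cAMP read out.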

[11] = target: T2, Cannabinoid receptor 1; experiment: Agonist activity at rat recombinant CB1R expressed in CHO cells assessed as inhibition of forskolin-stimulated cAMP level; assay type: functional, cell-based; in short: as §3
[12] = Ratio of drug level in brain to plasma in Sprague-Dawley rat at 1 mg/kg, iv and 2 mg/kg, po over 0.25 to 4 hrs; assay type: ADME, organism-based
In short: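 Male Sprague-Dawley rats got 1 mpk iv for brain penetration and were euthanised by CO₂ 1 h later. Whole brain was frozen on dry ice, and blood was taken by cardiac puncture into lithium heparin. PK arms were dosed 1 mpk iv and 2 mpk po, with blood sampled at several time points. Plasma and brain homogenate were extracted by protein precipitation and analysed by LCMS².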

[13] = Volume of distribution at steady state in dog; assay type: ADME, organism-based, Canis lupus familiaris; details: in vivo, read-out: Vdss
[14] = Plasma clearance in dog; assay type: ADME, organism-based, Canis lupus familiaris
[15] = Cmax in dog; assay type: ADME, organism-based, Canis lupus familiaris; details: in vivo
[16] = target: Cytochrome P450 3A4 (Homo sapiens, UniProt P08684); experiment: Inhibition of CYP3A4; assay type: ADME
Chain of Cytochrome P450 3A4 (P08684 whole entry): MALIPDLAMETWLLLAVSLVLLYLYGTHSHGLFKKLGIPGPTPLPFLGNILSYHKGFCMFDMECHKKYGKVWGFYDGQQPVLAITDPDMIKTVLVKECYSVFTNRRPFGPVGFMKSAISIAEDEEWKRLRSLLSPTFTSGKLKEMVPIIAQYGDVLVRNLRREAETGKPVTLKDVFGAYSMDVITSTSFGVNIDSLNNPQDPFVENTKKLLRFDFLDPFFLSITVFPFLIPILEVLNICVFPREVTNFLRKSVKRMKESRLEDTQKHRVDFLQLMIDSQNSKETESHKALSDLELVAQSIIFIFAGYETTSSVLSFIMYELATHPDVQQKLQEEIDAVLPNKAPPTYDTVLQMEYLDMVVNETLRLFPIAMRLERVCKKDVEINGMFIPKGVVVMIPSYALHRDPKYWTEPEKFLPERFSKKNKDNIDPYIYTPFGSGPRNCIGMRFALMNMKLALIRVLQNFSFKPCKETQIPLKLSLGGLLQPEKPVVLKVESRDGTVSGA

[17] = Plasma clearance in rhesus monkey; assay type: ADME, organism-based, Macaca mulatta
[18] = Cmax in Sprague-Dawley rat at 1 mg/kg, iv and 2 mg/kg, po; assay type: ADME, organism-based; details: in vivo
In short: (§4)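 Male Sprague-Dawley rats received 1 mpk intravenously or 2 mpk orally. Blood was drawn at various time points into lithium heparin and centrifuged, and plasma was stored at -70 °C. Plasma was extracted by protein precipitation and analysed by LC-MS/MS.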

[19] = target: T3, Cytochrome P450 2C8 (Homo sapiens, UniProt P10632); experiment: Inhibition of CYP2C8; assay type: ADME
T3 sequence (P10632 whole entry): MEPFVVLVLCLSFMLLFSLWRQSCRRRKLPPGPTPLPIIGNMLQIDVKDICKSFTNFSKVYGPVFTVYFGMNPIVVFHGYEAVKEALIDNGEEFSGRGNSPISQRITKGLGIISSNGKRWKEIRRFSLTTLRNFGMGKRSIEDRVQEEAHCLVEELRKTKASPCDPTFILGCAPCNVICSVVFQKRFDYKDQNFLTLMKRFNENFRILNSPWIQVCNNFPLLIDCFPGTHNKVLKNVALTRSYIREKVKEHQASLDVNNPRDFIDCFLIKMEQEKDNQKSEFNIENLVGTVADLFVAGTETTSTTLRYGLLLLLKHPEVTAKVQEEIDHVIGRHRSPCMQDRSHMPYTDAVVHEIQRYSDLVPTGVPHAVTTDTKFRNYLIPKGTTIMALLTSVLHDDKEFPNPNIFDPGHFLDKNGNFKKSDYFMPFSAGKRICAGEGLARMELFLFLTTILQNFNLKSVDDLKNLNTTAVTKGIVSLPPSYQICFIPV

[20] = Volume of distribution at steady state in rhesus monkey; assay type: ADME, organism-based, Macaca mulatta; details: in vivo, read-out: Vdss
[21] = Cmax in rhesus monkey; assay type: ADME, organism-based, Macaca mulatta; details: in vivo
[22] = Ratio of drug level in brain to plasma in Sprague-Dawley rat at 1 mg/kg, iv and 2 mg/kg, po after 4 hrs; assay type: ADME, organism-based
[23] = Half life in dog; assay type: ADME, organism-based, Canis lupus familiaris; details: in vivo
[24] = Bioavailability in dog; assay type: ADME, organism-based, Canis lupus familiaris; details: in vivo
[25] = Oral bioavailability in rhesus monkey; assay type: ADME, organism-based, Macaca mulatta; details: in vivo
[26] = species: Rattus norvegicus; experiment: Reduction of overnight food intake in diet induced obese Sprague-Dawley rat assessed as minimal effective dose; assay type: functional; details: feed or water, read-out: MED; in short: as §2
[27] = Plasma clearance in Sprague-Dawley rat at 1 mg/kg, iv and 2 mg/kg, po; assay type: ADME, organism-based; in short: as §4
[28] = Bioavailability in Sprague-Dawley rat at 1 mg/kg, iv and 2 mg/kg, po; assay type: ADME, organism-based; details: in vivo; in short: as §4
[29] = target: Cytochrome P450 2C9 (Homo sapiens, UniProt P11712); experiment: Inhibition of CYP2C9; assay type: ADME
Chain of Cytochrome P450 2C9 (P11712 whole entry): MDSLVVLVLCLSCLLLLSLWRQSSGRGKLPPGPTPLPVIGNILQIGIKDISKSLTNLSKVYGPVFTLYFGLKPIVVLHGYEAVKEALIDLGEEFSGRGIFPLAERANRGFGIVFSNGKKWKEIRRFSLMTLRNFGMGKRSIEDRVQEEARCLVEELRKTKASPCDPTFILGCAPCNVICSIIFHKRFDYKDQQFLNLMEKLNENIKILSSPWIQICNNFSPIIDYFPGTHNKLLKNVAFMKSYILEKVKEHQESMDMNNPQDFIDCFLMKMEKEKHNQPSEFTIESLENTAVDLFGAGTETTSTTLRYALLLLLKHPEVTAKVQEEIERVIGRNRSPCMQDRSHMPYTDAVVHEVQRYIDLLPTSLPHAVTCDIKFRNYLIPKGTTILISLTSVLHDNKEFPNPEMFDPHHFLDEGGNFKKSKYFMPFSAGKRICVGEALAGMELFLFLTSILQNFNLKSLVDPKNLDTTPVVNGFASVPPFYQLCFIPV

[30] = Half life in rhesus monkey; assay type: ADME, organism-based, Macaca mulatta; details: in vivo
[31] = Volume of distribution at steady state in Sprague-Dawley rat at 1 mg/kg, iv and 2 mg/kg, po; assay type: ADME, organism-based; details: in vivo, read-out: Vdss; in short: as §4
[32] = Half life in Sprague-Dawley rat at 1 mg/kg, iv and 2 mg/kg, po; assay type: ADME, organism-based; details: in vivo; in short: as §4
[33] = target: T1, Cannabinoid receptor 1; experiment: Agonist activity at human recombinant CB1R expressed in CHO cells assessed as inhibition of forskolin-stimulated cAMP level; assay type: functional, cell-based; in short: as §3

T1 sequence (P21554 whole entry): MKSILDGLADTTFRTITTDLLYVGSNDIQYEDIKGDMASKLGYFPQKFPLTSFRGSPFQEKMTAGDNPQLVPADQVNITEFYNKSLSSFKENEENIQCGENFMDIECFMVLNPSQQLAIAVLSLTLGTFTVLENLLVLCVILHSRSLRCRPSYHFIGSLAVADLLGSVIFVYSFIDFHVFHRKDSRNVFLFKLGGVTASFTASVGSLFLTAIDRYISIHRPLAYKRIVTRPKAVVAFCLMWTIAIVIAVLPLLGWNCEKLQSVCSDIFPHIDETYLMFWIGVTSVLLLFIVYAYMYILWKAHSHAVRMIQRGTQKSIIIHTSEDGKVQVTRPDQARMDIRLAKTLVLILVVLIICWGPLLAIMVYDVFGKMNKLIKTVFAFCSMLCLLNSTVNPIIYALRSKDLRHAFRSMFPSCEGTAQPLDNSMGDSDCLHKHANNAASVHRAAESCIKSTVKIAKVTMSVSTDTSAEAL

Work on `O=C([C@@H]1C[C@H]1c1ccc(C(F)(F)F)cc1)N1CCN(S(=O)(=O)c2cc(-c3ccn[nH]3)cc(C(F)(F)F)c2)CC1` yielded an IC50 [1] of 0.3 nM, an IC50 [2] of over 10000 nM and an Activity [3] of -10 g. The IC50 [4] was 500 nM.

`O=C(Cc1ccc(C(F)(F)F)cc1)N1CCN(S(=O)(=O)c2cc(C3CC3)cc(C(F)(F)F)c2)CC1` showed an Activity [5] of -40%, an IC50 [1] of 1.2 nM and an IC50 [6] of 11 nM. The IC50 [2] was over 10000 nM, the IC50 [7] was 0.5 nM and the IC50 [8] was 27 nM. For the same compound, the IC50 [9] was 1.9 nM, the EC50 [10] was 1 nM and the EC50 [11] was 0.6 nM. It also gave an Activity [3] of -2 g and a Kp [12] of 1.1.

With `O=C([C@@H]1C[C@H]1c1ccc(C(F)(F)F)cc1)N1CCN(S(=O)(=O)c2cc(-c3nnc[nH]3)cc(C(F)(F)F)c2)CC1` the Vd [13] was 1.1 L/kg, the IC50 [1] was 0.2 nM and the clearance [14] was 1.4 mL/min/kg. For the same compound, the Cmax [15] was 210 nM, the IC50 [16] was 4700 nM and the clearance [17] was 14.6 mL/min/kg. It also gave a Cmax [18] of 190 nM, an IC50 [19] of 15000 nM and a Vd [20] of 2.5 L/kg. For the same compound, the IC50 [2] was over 10000 nM, the Cmax [21] was 3 nM and the Kp at 4 h [22] was 0.2. For the same compound, the half-life [23] was 8.6 h, the bioavailability [24] was 26% and the bioavailability [25] was under 2%. It also gave a minimal effective dose [26] of 0.3 mg/kg, a clearance [27] of 23.7 mL/min/kg and a bioavailability [28] of 31%. The IC50 [29] was 6000 nM, the Activity [3] was -14 g and the half-life [30] was 2 h. The Vd [31] was 3.8 L/kg and the half-life [32] was 3.8 h.

Work on `O=C([C@@H]1C[C@H]1c1ccc(C(F)(F)F)cc1)N1CCN(S(=O)(=O)c2cc(C3CC3)cc(C(F)(F)F)c2)CC1` yielded an Activity [5] of -59%, an IC50 [1] of 0.3 nM and an IC50 [6] of 0.2 nM. The EC50 [33] was 5.8 nM, the IC50 [2] was over 10000 nM and the Kp at 4 h [22] was 0.3. It also gave an IC50 [7] of 0.1 nM, an IC50 [8] of 2.2 nM and an IC50 [9] of 9.2 nM. The clearance [27] was 3.7 mL/min/kg, the bioavailability [28] was 74% and the EC50 [10] was 5.8 nM. For the same compound, the EC50 [11] was 3.4 nM, the Activity [3] was -14 g and the Vd [31] was 5.4 L/kg. The half-life [32] was 22 h and the Kp [12] was 0.8.

`O=C([C@@H]1C[C@H]1c1ccc(C(F)(F)F)cc1)N1CCN(S(=O)(=O)c2cc(C(O)C(F)(F)F)cc(C(F)(F)F)c2)CC1` (mixture of isomers) showed an IC50 [1] of 1.5 nM, an IC50 [2] of over 10000 nM and an Activity [3] of -8 g. The IC50 [4] was 60 nM.

Compound `O=C(c1ccc(C(F)(F)F)cc1)N1CCN(S(=O)(=O)c2cc(C3CC3)cc(C(F)(F)F)c2)CC1` has an Activity [5] of -14%, an IC50 [1] of 58 nM and an IC50 [6] of 227 nM. The EC50 [33] was 1.3 nM, the IC50 [7] was 47 nM and the IC50 [8] was 175 nM. For the same compound, the IC50 [9] was 77 nM, the clearance [27] was 1.9 mL/min/kg and the bioavailability [28] was 47%. For the same compound, the EC50 [11] was 4.4 nM, the Activity [3] was 8 g and the Vd [31] was 2.7 L/kg. For the same compound, the half-life [32] was 19 h and the Kp [12] was 0.8.
